Screens: PubChem, Broad Institute
Hits are enriched below; roughly 1.1% of the tested compounds scored in any of these assays.
GSK3beta inhib – human GSK3beta kinase inhibitors, primary screen, biochemical, cell-free homogeneous, HTS; Glycogen synthase kinase-3 beta (Homo sapiens), P49841; GST-GSK3beta kinase, ADP-Glo luminescence, 60 min; stronger effect = lower value; activity score (negative = inhibition), % at 10 µM; 0.038% of 300,000 active;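 active means more than half of replicate wells score below -50%, meaning over 50% inhibition versus plate controls; inconclusive means some replicates but at most half score below -50%; inactive means no replicate scores below -50%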;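 further: 0% = median DMSO wells and -100% = median GW8510 positive control wells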
Target sequence (P49841 whole entry, looked up): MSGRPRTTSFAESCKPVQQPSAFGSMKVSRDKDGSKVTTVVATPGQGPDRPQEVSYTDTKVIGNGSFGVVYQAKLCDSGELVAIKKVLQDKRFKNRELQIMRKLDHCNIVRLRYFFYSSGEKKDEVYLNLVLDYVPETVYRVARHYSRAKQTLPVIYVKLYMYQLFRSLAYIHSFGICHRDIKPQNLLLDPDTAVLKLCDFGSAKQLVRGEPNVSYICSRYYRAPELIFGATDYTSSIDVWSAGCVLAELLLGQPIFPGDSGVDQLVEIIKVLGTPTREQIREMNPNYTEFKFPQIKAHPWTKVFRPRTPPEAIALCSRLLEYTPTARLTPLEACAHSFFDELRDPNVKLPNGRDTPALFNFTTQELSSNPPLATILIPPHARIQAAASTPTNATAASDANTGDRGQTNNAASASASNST
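Test system: GST-fused GSK3beta enzyme, cell-free | Quantity: 1.6 ng GST-GSK3beta enzyme per well | Reagent: 25 µM ATP with peptide substrate | Schedule: 60 min enzyme reaction, room temperature | Signal: Luminescent ADP-Glo measurement of ADP formed | Read-out basis: Score relative to plate controls | Control set: DMSO and 20 µM GW8510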
SR-BI HDL uptake – inhibitors of SR-BI mediated HDL lipid uptake, primary screen, ldlA[mSR-BI] cells, fluorescence, single point | Scavenger receptor class B member 1 (Mus musculus), Q61009 | ldlA[mSR-BI] CHO cells, DiI-HDL uptake fluorescence, 3 h | AID 488896, 2010 | inhibition, % at 12.5 µM | 0.96% of 320,000 active;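 active means mean replicate inhibition of at least 70% and a set share of replicates each scoring 70 or more; inconclusive means meets just one of the two criteria; inactive means fails both criteria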;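 further: 0% = median of neutral control wells and 100% = median of positive control wells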
GSK3 alpha inh – blockers of GSK3A enzyme activity – biochemical, luminescence, cell-free homogeneous, HTS, primary screen. 0.1% of 320,000 active. AID 2650, 2010. inhibition, % at 10 µM. Glycogen synthase kinase-3 alpha (Homo sapiens), P49840. GSK-3 alpha kinase, ADP-Glo luminescence, 60 min;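 active means more than half of replicates show inhibition above 20%; inconclusive means some but at most half of replicates above 20% inhibition; inactive means no replicate shows inhibition above 20%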;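 further: GST-tagged GSK-3 alpha with peptide substrate and 25 µM ATP; 0% = DMSO neutral wells and 100% = GW8510 positive control wells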
CDK5 p35 inh – inhibitors of human CDK5/p35 kinase, primary screen, biochemical, single concentration | Recombinant CDK5/p35, ADP-Glo luminescence, 60 min | inhibition, % at 10 µM | 0.01% of 330,000 active | Cyclin-dependent kinase 5 (Homo sapiens) + Cyclin-dependent kinase 5 activator 1 (Homo …;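 active means highest replicate inhibition of at least 50% and at least 75% of replicates reaching 50%; inconclusive means only one of the two criteria met; inactive means both criteria failed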;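 further: plate controls were DMSO neutral control for no effect and GW8510 at 10 µM for full effect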
SR-BI uptake up – activators of SR-BI mediated DiI-HDL uptake, primary screen, ldlA[mSR-BI] CHO cells, DiI fluorescence; AID 504775, 2011; 3 h; 100 = double the neutral-control signal; activation, % at 12.5 µM; 0.096% of 320,000 active;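 active means mean replicate activation of at least 60% and every replicate at or above 60%; inconclusive means mean or all-replicate condition met, but not both; inactive means mean below 60% and not all replicates reaching 60%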;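 further: 0% = median plate neutral-control signal and 100% = twice that signal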
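Test system: SR-BI-overexpressing, LDLR-lacking CHO cells; Also added: labelled HDL, 10 µg/mL; Measured by: bottom-read cell fluorescence after medium removal, ex 550/em 595 nm; Timing: 3 h uptake period with compound, 37 °C; Buffer or medium: F12, 0.5% BSA, 25 mM HEPES; Doses: single compound concentration, delivered by pin transfer.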
DiI quencher – quenches DiI-HDL fluorescence, an SR-BI assay artifact; cell-free DiI-HDL fluorescence quenching, 30 min; AC50, µM (highest dose often 35 µM), inactives show top-dose activity change, negative = quenching; AID 540326; shares compounds with SR-BI HDL uptake; 20% of 470 active;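 active means quenching, a falling signal, with AC50 below a set limit tied to the top valid dose, actives reach about 32 µM in these data; inconclusive means no clear call, values can overlap the other calls; inactive means rising signal, and the rest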
* = called active by the depositor; u = inconclusive; x = not tested or not shown.

SMILES	GSK3beta inhib	SR-BI HDL uptake	GSK3 alpha inh	CDK5 p35 inh	SR-BI uptake up	DiI quencher
COc1ccc(NC(=O)C2CCN(C(=O)c3ccc(OC)cc3)CC2)cc1	1	115*	-3	0	-115	0%
Cc1nc(NCc2cccnc2)c2c3c(sc2n1)CC(C)CC3 (configuration not stated)	-1	u	1	1	-71	-6%
NC(=O)c1ccsc1NC(=O)c1coc2ccccc2c1=O	0	-12	-2	-1	12	x
CC(C)Cn1c(SC(C)C(=O)NC2CC2)nnc1-c1ccccc1F (configuration not stated)	x	13	2	-1	-13	x
COc1ccc(S(=O)(=O)Nc2ccccc2C(=O)Nc2nc(-c3ccc(F)cc3)cs2)cc1OC	2	45	x	-2	-45	x
NNC(=O)c1oc2nc(-c3ccc(Cl)cc3)cc(-c3ccccc3)c2c1N	-1	106*	-2	2	-106	x
CC(=Nc1ccccc1)C1=C(O)C(CC(C)C)NC1=O (configuration not stated)	x	7	x	8	-7	x
COc1ccc(C2NC(=O)NC(C)=C2C(=O)OCC2CCCCC2)cc1OC (configuration not stated)	0	x	1	2	x	x
COc1cc(OC)c(NC2=CC(=O)C(=O)c3ccccc32)cc1Cl	1	102*	-2	-4	-102	x
COc1ccc([C@H]2/C=C\CN(Cc3ccc(N(C)C)cc3)[C@@H](C)C(=O)N2Cc2ccc(F)cc2)cc1	0	1	0	-1	-1	x
CCCCNc1nc(Cl)nc(Nc2ccc(C)cc2)n1	-1	x	-1	x	x	x
CCCCCCCCOC(=O)CCc1c(C)[nH]c(=S)[nH]c1=O	0	80*	-3	1	-80	-2%
O=C(Nc1ccc(N2CCOCC2)cc1)c1cccc(S(=O)(=O)N2CCCC2)c1	0	56	-2	4	-56	x
CNC(=O)c1ccc(Nc2nnc(-c3ccc(O)cc3)c3ccccc23)cc1	-5	99*	-3	0	-99	3%
Cc1ccc(S(=O)(=O)N2CCN(C(=O)c3ccc(N4CCC(C)CC4)c([N+](=O)[O-])c3)CC2)cc1	x	37	x	-2	-37	x
COc1ccc(C2/C=C\CN(S(=O)(=O)c3ccc(C)cc3)CC(=O)N2Cc2cccc(F)c2)cc1 (configuration not stated)	x	80*	x	4	-80	0%
O=C(c1ccc(S(=O)(=O)NCc2ccco2)cc1)N1CCN(Cc2ccccc2)CC1	3	65	-3	0	-65	0%
CCCCc1nnc(NC(=O)c2ccc(OCc3c(C)noc3C)cc2)s1	x	75*	x	-8	-75	3%
COC(=O)c1cc(C(=O)OCC(=O)c2ccc3c(c2)NC(=O)CO3)cc([N+](=O)[O-])c1	x	46	x	1	-46	x
COCCNC(=S)N/N=C(\C)CCc1ccc2c(c1)OCO2	4	46	1	-5	-46	x
COc1ccc([C@H]2/C=C\CN(S(=O)(=O)c3ccc4ccccc4c3)[C@@H](C)C(=O)N2Cc2ccc(F)cc2)cc1	3	72*	-1	0	-72	-1%
O=C(COC(=O)COc1ccccc1)Nc1ccc(Br)cc1Br	x	-28	4	1	28	x
Nc1ccc2c(c1)N=[N+]([O-])c1cc(N)ccc1C2	0	-9	-4	-1	9	x
Cc1c(C(=O)OCCOC(C)C)[nH]c2c1C(=O)CC(c1ccco1)C2 (configuration not stated)	0	89*	3	0	-89	-1%
COC(=O)c1sc2ccccc2c1NC(=O)c1ccc(S(=O)(=O)N2CC(C)CC(C)C2)cc1 (configuration not stated)	1	22	-3	-4	-22	x
SMILES	GSK3beta inhib	SR-BI HDL uptake	GSK3 alpha inh	CDK5 p35 inh	SR-BI uptake up	DiI quencher
c1ccc(CCNc2nc(-c3ccncc3)nc3ccccc23)cc1	-4	u	5	-1	-73	2%
Cc1c(C(=O)OCc2ccccc2)[nH]c2c1C(=O)CC(c1ccco1)C2 (configuration not stated)	-1	84*	-4	0	-84	-3%
COc1cc2c(cc1OC)-c1cc(OCc3ccccc3Cl)nc(=O)n1CC2	1	78*	0	2	-73	-4%
O=C(N/N=C/c1c(O)ccc2ccccc12)c1cccnc1	0	51	5	2	-51	x
COCCCNC(=O)c1cc(C(=O)c2ccccc2Br)c[nH]1	0	2	-1	0	-2	x
COc1ccccc1NC(=O)CN1CCN(CC(=O)Nc2ccc(F)cc2)CC1	x	1	0	-1	-1	x
CC[C@]12c3[nH]c4cc(-c5ccco5)ccc4c3CCN1C(=O)[C@@H](CC(=O)NCc1ccc(OC)c(OC)c1)C[C@@H]2C(=O)N1CCN(C(=O)c2ccco2)CC1	x	75*	x	1	-75	-13%
COc1ccc(C(=O)Nc2cc3c4c(c2)C(C)C(=O)N4CCC3)cc1 (configuration not stated)	2	37	1	-2	-37	x
CCOC(=O)C1CCN(C(=O)Cn2cnc3sc(C)c(S(=O)(=O)N4CCC(C)CC4)c3c2=O)CC1	1	u	-1	1	-71	1%
CCOc1ccc(NS(=O)(=O)c2ccc(C(=O)NNC(=O)c3ccccc3O)cc2)cc1	x	127*	-1	1	-127	0.61µM*
CC(=O)Oc1ccc(C(=O)Cc2ccc3ccccc3n2)c(O)c1C	1	u	-1	0	-71	-3%
COc1ccc(C2=NN(c3nc(-c4ccc(CNC(C)=O)cc4)cs3)C(c3ccco3)C2)cc1 (configuration not stated)	0	x	1	0	x	x
CCOc1cc(/C=N\NC(=O)c2ccc(NC(=O)C(C)(C)C)cc2)ccc1OC(=O)c1ccc(C)cc1	-2	54	-8	1	-54	x
O=C1C=C(c2ccc3c(c2)oc2ccccc23)C[C@@H](c2ccc(Cl)cc2)C1	x	-21	0	0	21	x
CCn1nc(C)c(CN2CCc3c([nH]c4ccccc34)C2c2ccc(F)c(OC)c2)c1C (configuration not stated)	3	82*	-2	-2	-82	-11%
CCN(CC(=O)Nc1ccccc1OC)CC(=O)Nc1sccc1C#N	-1	20	-2	-2	-20	x
Cc1ccc(NC(=O)c2cc(-c3ccco3)nc3ccccc23)cc1S(=O)(=O)N1CCOCC1	0	102*	-1	1	-102	0%
Cn1c(CNc2ccc(Cl)cc2)nc2ccccc21	0	-14	3	0	14	x
